Data from ChEMBL document CHEMBL1681732, “Synthesis and SAR of sulfoxide substituted carboxyquinolines as NK3 receptor antagonists” (Bioorg Med Chem Lett, 2011).
Values after ≈ are worked out from the molar mass of the structure shown.

How the values were obtained:
Neuromedin-K receptor = target: T1, Neuromedin-K receptor (Homo sapiens, UniProt P29371); test: Antagonist activity at human NK3 receptor expressed in CHO cells assessed as inhibition of senktide-induced calcium flux by FLIPR assay; assay type: functional, cell-based
T1 sequence (P29371 whole entry): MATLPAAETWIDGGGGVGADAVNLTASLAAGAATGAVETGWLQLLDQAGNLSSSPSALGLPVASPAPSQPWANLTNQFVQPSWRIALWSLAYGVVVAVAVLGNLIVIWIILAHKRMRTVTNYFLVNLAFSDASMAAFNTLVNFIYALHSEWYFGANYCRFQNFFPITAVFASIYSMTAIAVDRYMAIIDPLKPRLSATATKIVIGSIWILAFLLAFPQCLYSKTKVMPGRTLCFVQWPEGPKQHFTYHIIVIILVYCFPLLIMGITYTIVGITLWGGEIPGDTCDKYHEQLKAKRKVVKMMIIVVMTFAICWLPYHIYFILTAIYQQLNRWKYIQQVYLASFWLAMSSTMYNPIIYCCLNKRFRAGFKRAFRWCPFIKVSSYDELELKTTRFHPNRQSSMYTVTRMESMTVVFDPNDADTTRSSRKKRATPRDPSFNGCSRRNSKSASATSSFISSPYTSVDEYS
Method in brief: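 FLIPR functional assay in CHO cells stably expressing human recombinant NK3 receptor. EC50 given as mean ± SEM (n ≥ 2), or as a single value where n = 1. Tested as 1:1 diastereomer mixtures unless marked as a single isomer.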

[1] = Equilibrium solubility of the compound; assay type: physicochemical
MDR1 [2] = test: (§1) Apparent permeability across MDCK cells expressing human MDR1; assay type: ADME, cell-based, Canis lupus familiaris; settings: dog, MDCK-MDR1
Method in brief: (§2)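 Permeability measured in MDCK cells expressing human MDR1. Papp is expressed in 10^-6 cm/s and reported together with the efflux ratio.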

MDR1 [3] = test: (§3) Efflux ratio of permeability in MDCK cells expressing human MDR1; assay type: ADME, cell-based, Canis lupus familiaris; settings: dog, MDCK-MDR1; method in brief: as §2
[4] = Intrinsic clearance in human liver microsomes assessed per mg of protein; assay type: ADME, Microsome
[5] = Lipophilicity, log D of the compound; assay type: physicochemical; settings: octanol/water
[6] = target: Voltage-gated inwardly rectifying potassium channel KCNH2 (Homo sapiens, UniProt Q12809); test: Inhibition of human ERG
Chain of Voltage-gated inwardly rectifying potassium channel KCNH2 (Q12809 whole entry): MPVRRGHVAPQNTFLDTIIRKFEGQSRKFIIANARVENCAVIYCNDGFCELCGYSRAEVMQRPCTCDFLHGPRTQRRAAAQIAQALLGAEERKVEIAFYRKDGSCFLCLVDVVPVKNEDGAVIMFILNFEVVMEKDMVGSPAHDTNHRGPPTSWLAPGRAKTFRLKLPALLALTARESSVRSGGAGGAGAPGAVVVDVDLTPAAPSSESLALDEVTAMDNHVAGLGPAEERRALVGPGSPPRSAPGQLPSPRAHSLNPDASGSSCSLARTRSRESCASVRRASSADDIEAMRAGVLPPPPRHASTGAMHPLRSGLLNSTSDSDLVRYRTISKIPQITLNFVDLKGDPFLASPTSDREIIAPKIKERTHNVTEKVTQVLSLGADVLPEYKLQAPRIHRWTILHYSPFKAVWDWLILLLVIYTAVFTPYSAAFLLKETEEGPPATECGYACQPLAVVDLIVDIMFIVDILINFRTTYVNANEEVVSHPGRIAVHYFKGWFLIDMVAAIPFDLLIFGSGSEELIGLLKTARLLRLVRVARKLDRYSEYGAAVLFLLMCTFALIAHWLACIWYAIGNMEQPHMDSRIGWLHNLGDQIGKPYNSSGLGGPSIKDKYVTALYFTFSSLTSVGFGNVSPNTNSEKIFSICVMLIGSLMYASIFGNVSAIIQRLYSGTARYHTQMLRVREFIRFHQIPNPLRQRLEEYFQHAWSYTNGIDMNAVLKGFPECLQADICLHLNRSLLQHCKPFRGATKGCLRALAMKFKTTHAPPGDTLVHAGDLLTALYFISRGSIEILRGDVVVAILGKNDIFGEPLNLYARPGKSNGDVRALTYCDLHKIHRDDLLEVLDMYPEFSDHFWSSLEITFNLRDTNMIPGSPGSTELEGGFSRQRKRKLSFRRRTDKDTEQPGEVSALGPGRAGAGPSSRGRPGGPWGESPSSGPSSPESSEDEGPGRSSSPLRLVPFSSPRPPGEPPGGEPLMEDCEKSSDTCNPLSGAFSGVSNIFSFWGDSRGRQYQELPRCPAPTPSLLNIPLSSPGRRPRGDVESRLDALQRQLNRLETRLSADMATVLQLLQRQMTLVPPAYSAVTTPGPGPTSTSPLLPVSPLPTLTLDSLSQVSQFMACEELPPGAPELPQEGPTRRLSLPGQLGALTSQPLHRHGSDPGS

Gerbillinae = test: Reversal of senktide-induced locomotor activity in ip dosed gerbil; assay type: functional
MDCK [7] = test: as §1; assay type: ADME, cell-based, Canis lupus familiaris; settings: dog, mdck; method in brief: as §2
MDCK [8] = test: as §3; assay type: ADME, cell-based, Canis lupus familiaris; settings: dog, mdck; method in brief: as §2

SMILES	EC50 (Neuromedin-K receptor) [nM]	solubility thermodynamic [1] [µM]	further results
CC[C@H](NC(=O)c1c(C[S@@+](C)[O-])c(-c2ccccc2)nc2ccccc12)c1ccccc1	1.8	8 (≈ 3.54 µg/mL)	Papp (MDR1 [2]): 10 ×10⁻⁶ cm/s; efflux ratio (MDR1 [3]): 2.6; microsomal CLint [4]: 5.2 µL/min/mg; logD [5]: 3.5; INH [6]: > 33 µM; ED50 (Gerbillinae): 22 µmol/kg
CC[C@H](NC(=O)c1c(SC)c(-c2ccccc2)nc2ccccc12)c1ccccc1 (mixture of isomers)	36	< 1	–
CC[C@H](NC(=O)c1c([S+](C)[O-])c(-c2ccccc2)nc2ccccc12)c1ccccc1 (mixture of isomers)	4.9	–	solubility [1]: 230 µM; Papp (MDR1 [2]): 9.4 ×10⁻⁶ cm/s; efflux ratio (MDR1 [3]): 2.7
CC[C@H](NC(=O)c1c(S(C)(=O)=O)c(-c2ccccc2)nc2ccccc12)c1ccccc1 (mixture of isomers)	14	36	Papp (MDR1 [2]): 11 ×10⁻⁶ cm/s; efflux ratio (MDR1 [3]): 2.6
CC[C@H](NC(=O)c1c(CSC)c(-c2ccccc2)nc2ccccc12)c1ccccc1 (mixture of isomers)	35	2	Papp (MDR1 [2]): 5.9 ×10⁻⁶ cm/s; efflux ratio (MDR1 [3]): 1.1
CC[C@H](NC(=O)c1c(CS(C)(=O)=O)c(-c2ccccc2)nc2ccccc12)c1ccccc1 (mixture of isomers)	2.5	4	Papp (MDR1 [2]): 11 ×10⁻⁶ cm/s; efflux ratio (MDR1 [3]): 3.1
CC[C@H](NC(=O)c1c(CC[S+](C)[O-])c(-c2ccccc2)nc2ccccc12)c1ccccc1 (mixture of isomers)	3.3	360	Papp (MDR1 [2]): 1 ×10⁻⁶ cm/s; efflux ratio (MDR1 [3]): 21
CC[C@H](NC(=O)c1c([S+](C)[O-])c(-c2ccccc2F)nc2ccccc12)c1ccccc1 (mixture of isomers)	81	53	–
CC[C@H](NC(=O)c1c([S+](C)[O-])c(-c2cccc(F)c2)nc2ccccc12)c1ccccc1 (mixture of isomers)	18	100	–
CC[C@H](NC(=O)c1c([S+](C)[O-])c(-c2ccc(F)cc2)nc2ccccc12)c1ccccc1 (mixture of isomers)	48	88	–
CC[C@H](NC(=O)c1c([S+](C)[O-])c(-c2cccs2)nc2ccccc12)c1ccccc1 (mixture of isomers)	1.7	47	microsomal CLint [4]: 220 µL/min/mg
CC[C@H](NC(=O)c1c([S+](C)[O-])c(-c2ccsc2)nc2ccccc12)c1ccccc1 (mixture of isomers)	1.8	–	microsomal CLint [4]: 190 µL/min/mg
CC[C@H](NC(=O)c1c([S+](C)[O-])c(-c2ccccn2)nc2ccccc12)c1ccccc1 (mixture of isomers)	1120	360	–
CC[C@H](NC(=O)c1c([S+](C)[O-])c(-c2cscn2)nc2ccccc12)c1ccccc1 (mixture of isomers)	110	41	–
CC[C@H](NC(=O)c1c([S+](C)[O-])c(-c2cncs2)nc2ccccc12)c1ccccc1 (mixture of isomers)	220	390	–
CC[C@H](NC(=O)c1c([S+](C)[O-])c(-c2cc[nH]n2)nc2ccccc12)c1ccccc1 (mixture of isomers)	2500	420	–
CC[C@H](NC(=O)c1c([S+]([O-])CC)c(-c2ccccc2)nc2ccccc12)c1ccccc1 (mixture of isomers)	6.9	170	–
CC[C@H](NC(=O)c1c([S+]([O-])C(C)C)c(-c2ccccc2)nc2ccccc12)c1ccccc1 (mixture of isomers)	16	83	–
CC[C@H](NC(=O)c1c([S+]([O-])CC(=O)N(C)C)c(-c2ccccc2)nc2ccccc12)c1ccccc1 (mixture of isomers)	12	52	–

SMILES	EC50 (Neuromedin-K receptor) [nM]	solubility thermodynamic [1] [µM]	further results
CC[C@H](NC(=O)c1c([S+](C)[O-])c(-c2ccccc2)nc2c(F)cccc12)c1ccccc1 (mixture of isomers)	8.2	160	–
CC[C@H](NC(=O)c1c([S+](C)[O-])c(-c2ccccc2)nc2c(C)cccc12)c1ccccc1 (mixture of isomers)	1900	16	–
CC[C@H](NC(=O)c1c([S+](C)[O-])c(-c2ccccc2)nc2cc(F)ccc12)c1ccccc1 (mixture of isomers)	13	58	–
CC[C@H](NC(=O)c1c([S+](C)[O-])c(-c2ccccc2)nc2cc(Cl)ccc12)c1ccccc1 (mixture of isomers)	7.7	34	–
CCOc1ccc2c(C(=O)N[C@@H](CC)c3ccccc3)c([S+](C)[O-])c(-c3ccccc3)nc2c1 (mixture of isomers)	38	69	–
CC[C@H](NC(=O)c1c([S+](C)[O-])c(-c2ccccc2)nc2cc(N(C)C)ccc12)c1ccccc1 (mixture of isomers)	212	44	–
CC[C@H](NC(=O)c1c([S+](C)[O-])c(-c2ccccc2)nc2cc(Br)ccc12)c1ccccc1 (mixture of isomers)	5.1	15	–
CC[C@H](NC(=O)c1c([S+](C)[O-])c(-c2ccccc2)nc2cc(C)ccc12)c1ccccc1 (mixture of isomers)	3.6	160	–
CC[C@H](NC(=O)c1c([S+](C)[O-])c(-c2ccccc2)nc2cc(CN(C)C)ccc12)c1ccccc1 (mixture of isomers)	88	460	–
C[S+]([O-])c1c(-c2ccccc2)nc2ccccc2c1C(=O)N[C@H](c1ccccc1)C1CC1 (mixture of isomers)	15	180	–
C[S+]([O-])c1c(-c2ccccc2)nc2ccccc2c1C(=O)N[C@H](c1ccncc1)C1CC1 (mixture of isomers)	> 10000	–	solubility [1]: 99 µM
CC[C@H](NC(=O)c1c([S+](C)[O-])c(-c2ccccc2)nc2ccccc12)c1cccnc1 (mixture of isomers)	74	350	–
CC[C@H](NC(=O)c1c([S+](C)[O-])c(-c2ccccc2)nc2ccccc12)c1ccccn1 (mixture of isomers; 35a)	77	420	–
CC[C@H](NC(=O)c1c([S+](C)[O-])c(-c2ccccc2)nc2ccccc12)c1ccccn1 (mixture of isomers; 35b)	> 5200	–	solubility [1]: 460 µM
C[S+]([O-])c1c(-c2ccccc2)nc2ccccc2c1C(=O)NC1(c2ccccc2)CC1 (racemic)	16	1.3 (≈ 0.555 µg/mL)	–
C[S+]([O-])c1c(-c2ccccc2)nc2ccccc2c1C(=O)NC1(c2ccccc2)CCC1 (racemic)	38	4.5 (≈ 1.98 µg/mL)	–
CC[C@H](NC(=O)c1c([S+](C)[O-])c(-c2cccnc2)nc2ccccc12)c1ccccc1 (single isomer, unassigned)	690	470 (≈ 202 µg/mL)	–
CC[C@H](NC(=O)c1c([S+](C)[O-])c(-c2ccccc2)nc2ccccc12)c1ccccc1 (stereo in doubt; 2b)	240	–	solubility [1]: 44 µM (≈ 18.9 µg/mL); Papp (MDCK [7]): 17 ×10⁻⁶ cm/s; Ratio (MDCK [8]): 2
C[S+]([O-])c1c(-c2ccccc2)nc2ccccc2c1C(=O)N[C@H](c1ccncc1)C1CC1 (stereo in doubt; 33b)	> 9300	–	solubility [1]: 370 µM (≈ 163 µg/mL)
